Converted amounts (≈) assume the structure as drawn. The source made the active and inactive calls. The calls are words filed in the database; no cut-off is given here.
Legend:
Staphylococcus aureus [1] = test: Antimicrobial activity against methicillin-resistant Staphylococcus aureus COL vraG mutant by microdilution assay; assay type: functional, organism-based
In short: (§1)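 Standardized CLSI broth microdilution was run in CSMHB with 10^5 CFU/ml inoculum and scored at 48 h. Values are medians of at least three independent experiments. Daptomycin MICs for Mu50 strains were read by Etest per the supplied protocol instead of microdilution.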

Staphylococcus aureus [2] = test: Antimicrobial activity against methicillin-resistant Staphylococcus aureus COL graR mutant by microdilution assay; assay type: functional, organism-based; in short: as §1
Staphylococcus aureus [3] = test: Antimicrobial activity against methicillin-susceptible Staphylococcus aureus RN6390 graR by microdilution assay; assay type: functional, organism-based; in short: as §1
Staphylococcus aureus [4] = test: Antimicrobial activity against methicillin-susceptible Staphylococcus aureus RN6390 graS by microdilution assay; assay type: functional, organism-based; in short: as §1
Staphylococcus aureus [5] = test: Antimicrobial activity against wild type methicillin-resistant Staphylococcus aureus COL expressing pEPSA5vraFG2 plasmid by microdilution assay; assay type: functional, organism-based
In short: (§2)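 CLSI broth microdilution was run in CSMHB with 10^5 CFU/ml for strains carrying pEPSA5-based plasmids. Chloramphenicol 10 μg/ml maintained the plasmid, and growth was scored at 72 h. Media were used with or without 0.5% xylose or glucose. MIC is the median over all conditions from three independent experiments.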

Staphylococcus aureus [6] = test: Antimicrobial activity against wild type methicillin-resistant Staphylococcus aureus COL expressing pEPSA5graRS2 plasmid by microdilution assay; assay type: functional, organism-based; in short: as §2
Staphylococcus aureus [7] = test: Antimicrobial activity against methicillin-resistant Staphylococcus aureus COL graS mutant by microdilution assay; assay type: functional, organism-based; in short: as §1
Staphylococcus aureus [8] = test: Antimicrobial activity against wild type vancomycin-intermediate resistant Staphylococcus aureus Mu50 by microdilution assay; assay type: functional; in short: as §1
Staphylococcus aureus [9] = test: Antimicrobial activity against wild type methicillin-resistant Staphylococcus aureus COL expressing pEPSA5 plasmid by microdilution assay; assay type: functional, organism-based; in short: as §2
Staphylococcus aureus [10] = test: Antimicrobial activity against wild type methicillin-resistant Staphylococcus aureus COL by microdilution assay; assay type: functional, organism-based; in short: as §1
Staphylococcus aureus [11] = test: Antimicrobial activity against wild type methicillin-resistant Staphylococcus aureus COL expressing pEPSA5vraFG1 plasmid by microdilution assay; assay type: functional, organism-based; in short: as §2
Staphylococcus aureus [12] = test: Antimicrobial activity against vancomycin-intermediate resistant Staphylococcus aureus Mu50 vraG mutant microdilution assay; assay type: functional; in short: as §1
Staphylococcus aureus [13] = test: Antimicrobial activity against vancomycin-intermediate resistant Staphylococcus aureus Mu50 graR mutant microdilution assay; assay type: functional; in short: as §1
Staphylococcus aureus [14] = test: Antimicrobial activity against wild type methicillin-susceptible Staphylococcus aureus RN6390 by microdilution assay; assay type: functional, organism-based; in short: as §1
Staphylococcus aureus [15] = settings: COL
Staphylococcus aureus [16] = test: Antimicrobial activity against methicillin-susceptible Staphylococcus aureus RN6390 vraG by microdilution assay; assay type: functional, organism-based; in short: as §1
Staphylococcus aureus [17] = test: Antimicrobial activity against wild type vancomycin-intermediate resistant Staphylococcus aureus Mu50 expressing pEPSA5graRS1 plasmid by microdilution assay
Staphylococcus aureus [18] = test: Antimicrobial activity against wild type vancomycin-intermediate resistant Staphylococcus aureus Mu50 expressing pEPSA5 plasmid by microdilution assay
Staphylococcus aureus [19] = test: Antimicrobial activity against methicillin-resistant Staphylococcus aureus sacol2358 mutant assessed as hypersensitivity at 1 ug/ml; assay type: functional, organism-based
In short: (§3)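 Overnight CSMHB cultures (Mueller-Hinton broth with 25 μg/ml Ca2+ and 12.5 μg/ml Mg2+) were adjusted to A650 1.1 (~10^9 CFU/ml). They were diluted 200 μl per 7 ml CSMHB with or without 1 μg/ml vancomycin, and growth curves were plotted as A650 over time. Plasmid-carrying strains received 10 μg/ml chloramphenicol.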

Staphylococcus aureus [20] = test: Antimicrobial activity against vancomycin-intermediate resistant Staphylococcus aureus Mu50 vraG mutant expressing pEPSA5graRS1 plasmid by microdilution assay
Staphylococcus aureus [21] = test: Antimicrobial activity against wild type vancomycin-intermediate resistant Staphylococcus aureus Mu50 expressing pEPSA5graFG1 plasmid by microdilution assay
Staphylococcus aureus [22] = test: Antimicrobial activity against methicillin-resistant Staphylococcus aureus sacol2646 mutant assessed as hypersensitivity at 1 ug/ml; assay type: functional, organism-based; in short: as §3
Staphylococcus aureus [23] = test: Antimicrobial activity against methicillin-resistant Staphylococcus aureus sacol1355 mutant assessed as hypersensitivity at 1 ug/ml; assay type: functional, organism-based; in short: as §3
Staphylococcus aureus [24] = test: Antimicrobial activity against methicillin-resistant Staphylococcus aureus COL assessed as hypersensitivity at 1 ug/ml; assay type: functional, organism-based; in short: as §3
Staphylococcus aureus [25] = test: Antimicrobial activity against methicillin-resistant Staphylococcus aureus COL graR mutant assessed as hypersensitivity at 1 ug/ml; assay type: functional, organism-based; in short: as §3
Staphylococcus aureus [26] = test: Antimicrobial activity against wild type methicillin-resistant Staphylococcus aureus COL expressing pEPSA5graRS1 plasmid by microdilution assay
Staphylococcus aureus [27] = test: Antimicrobial activity against wild type vancomycin-intermediate resistant Staphylococcus aureus Mu50 expressing pEPSA5graRS2 plasmid by microdilution assay

Compound	MIC (Staphylococcus aureus [8])	MIC (Staphylococcus aureus [12])	MIC (Staphylococcus aureus [13])	further results
POLYMYXIN B	128 µg/mL	16 µg/mL	16 µg/mL	MIC (Staphylococcus aureus [1]): 8 µg/mL; MIC (Staphylococcus aureus [2]): 8 µg/mL; MIC (Staphylococcus aureus [3]): 4 µg/mL; MIC (Staphylococcus aureus [4]): 4 µg/mL; MIC (Staphylococcus aureus [5]): 64 µg/mL; MIC (Staphylococcus aureus [6]): 64 µg/mL; MIC (Staphylococcus aureus [7]): 8 µg/mL; MIC (Staphylococcus aureus [9]): 64 µg/mL; MIC (Staphylococcus aureus [10]): 64 µg/mL; MIC (Staphylococcus aureus [11]): 64 µg/mL; MIC (Staphylococcus aureus [14]): 32 µg/mL; MIC (Staphylococcus aureus [15]): 128 µg/mL; MIC (Staphylococcus aureus [16]): 4 µg/mL
CN(C)[C@@H]1C(O)=C(C(N)=O)C(=O)[C@@]2(O)C(O)=C3C(=O)c4c(O)cccc4[C@@](C)(O)[C@H]3C[C@@H]12 [TETRACYCLINE]	64 µg/mL (≈ 144 µM)	64 µg/mL (≈ 144 µM)	128 µg/mL (≈ 288 µM)	
O=C(O)c1cn(C2CC2)c2cc(N3CCNCC3)c(F)cc2c1=O [CIPROFLOXACIN]	32 µg/mL (≈ 96.6 µM)	64 µg/mL (≈ 193 µM)	64 µg/mL (≈ 193 µM)	
NC[C@H]1O[C@H](O[C@H]2[C@H](O)[C@@H](O[C@H]3O[C@H](CO)[C@@H](O)[C@H](N)[C@H]3O)[C@H](N)C[C@@H]2N)[C@H](N)C[C@@H]1O [TOBRAMYCIN]	≥ 2050 µg/mL	≥ 2050 µg/mL	≥ 2050 µg/mL	
N[C@@H]1CONC1=O [CYCLOSERINE]	128 µg/mL (≈ 1250 µM)	64 µg/mL (≈ 627 µM)	64 µg/mL (≈ 627 µM)	
CO[C@H]1/C=C/O[C@@]2(C)Oc3c(C)c(O)c4c(O)c(c(/C=N/N5CCN(C)CC5)c(O)c4c3C2=O)NC(=O)/C(C)=C\C=C\[C@H](C)[C@H](O)[C@@H](C)[C@@H](O)[C@@H](C)[C@H](OC(C)=O)[C@@H]1C [RIFAMPIN]	1020 µg/mL (≈ 1240 µM)	1020 µg/mL (≈ 1240 µM)	1020 µg/mL (≈ 1240 µM)	
O=C(N[C@H](CO)[C@H](O)c1ccc([N+](=O)[O-])cc1)C(Cl)Cl [CHLORAMPHENICOL]	8 µg/mL (≈ 24.8 µM)	8 µg/mL (≈ 24.8 µM)	8 µg/mL (≈ 24.8 µM)	
C/C(=C\C(=O)OCCCCCCCCC(=O)O)C[C@@H]1OC[C@H](C[C@@H]2O[C@H]2[C@@H](C)[C@H](C)O)[C@@H](O)[C@H]1O [MUPIROCIN]	0.25 µg/mL (≈ 0.499 µM)	0.25 µg/mL (≈ 0.499 µM)	0.25 µg/mL (≈ 0.499 µM)	
CO[C@@H]1[C@@H](OC(N)=O)[C@@H](O)[C@H](Oc2ccc3c(O)c(NC(=O)c4ccc(O)c(CC=C(C)C)c4)c(=O)oc3c2C)OC1(C)C [NOVOBIOCIN]	0.125 µg/mL (≈ 0.204 µM)	0.125 µg/mL (≈ 0.204 µM)	0.25 µg/mL (≈ 0.408 µM)	
CCCCCCCCCC(=O)N[C@@H](Cc1c[nH]c2ccccc12)C(=O)N[C@H](CC(N)=O)C(=O)N[C@@H](CC(=O)O)C(=O)N[C@@H]1C(=O)NCC(=O)N[C@@H](CCCN)C(=O)N[C@@H](CC(=O)O)C(=O)N[C@H](C)C(=O)N[C@@H](CC(=O)O)C(=O)NCC(=O)N[C@H](CO)C(=O)N[C@@H]([C@H](C)CC(=O)O)C(=O)N[C@@H](CC(=O)c2ccccc2N)C(=O)O[C@@H]1C	2 µg/mL (≈ 1.23 µM)	2 µg/mL (≈ 1.23 µM)	1 µg/mL (≈ 0.617 µM)	
Cc1onc(-c2ccccc2)c1C(=O)N[C@@H]1C(=O)N2[C@@H]1SC(C)(C)[C@@H]2C(=O)O [OXACILLIN]	512 µg/mL (≈ 1280 µM)	1020 µg/mL (≈ 2550 µM)	256 µg/mL (≈ 638 µM)	
CC[C@H](C)[C@@H]1NC(=O)[C@H](CO)NC(=O)[C@@H]2CCCN2C(=O)[C@H](C)NC(=O)CNC(=O)[C@H](CC(C)C)NC(=O)[C@H](CCCCN)N[C@H](CCCCN)NC(=O)[C@H](CCSC)NC(=O)[C@H](CCCNC(=N)N)NC(=O)[C@H](Cc2c[nH]c3ccccc23)NC(=O)[C@H](CCC(N)=O)NC(=O)[C@H](Cc2c[nH]c3ccccc23)NC(=O)[C@H](CCCNC(=N)N)NC(=O)[C@H](CCCNC(=N)N)NC(=O)[C@@H](NC(=O)[C@H](CCCCN)NC(=O)[C@@H](N)Cc2ccccc2)CSSC[C@@H](C(=O)N[C@H](C(=O)N[C@@H](CCCNC(=N)N)C(=O)N[C@@H](C)C(=O)N[C@@H](Cc2ccccc2)C(=O)O)C(C)C)NC(=O)[C@H]([C@@H](C)O)NC1=O [LACTOFERRICIN]	≥ 512 µg/mL	≥ 512 µg/mL	≥ 512 µg/mL	
CN[C@H](CC(C)C)C(=O)N[C@H]1C(=O)N[C@@H](CC(N)=O)C(=O)N[C@H]2C(=O)N[C@H]3C(=O)N[C@H](C(=O)N[C@H](C(=O)O)c4cc(O)cc(O)c4-c4cc3ccc4O)[C@H](O)c3ccc(c(Cl)c3)Oc3cc2cc(c3O[C@@H]2O[C@H](CO)[C@@H](O)[C@H](O)[C@H]2O[C@H]2C[C@](C)(N)[C@H](O)[C@H](C)O2)Oc2ccc(cc2Cl)[C@H]1O [VANCOMYCIN]	8 µg/mL (≈ 5.52 µM)			MIC (Staphylococcus aureus [17]): 8 µg/mL (≈ 5.52 µM); MIC (Staphylococcus aureus [18]): 8 µg/mL (≈ 5.52 µM); Activity (Staphylococcus aureus [19]): inactive; MIC (Staphylococcus aureus [20]): 8 µg/mL (≈ 5.52 µM); MIC (Staphylococcus aureus [21]): 8 µg/mL (≈ 5.52 µM); Activity (Staphylococcus aureus [22]): inactive; Activity (Staphylococcus aureus [23]): inactive; Activity (Staphylococcus aureus [24]): inactive; Activity (Staphylococcus aureus [25]): Active; MIC (Staphylococcus aureus [26]): 8 µg/mL (≈ 5.52 µM); MIC (Staphylococcus aureus [27]): 8 µg/mL (≈ 5.52 µM)
COc1cc(Cc2cnc(N)nc2N)cc(OC)c1OC [TRIMETHOPRIM]	4 µg/mL (≈ 13.8 µM)	4 µg/mL (≈ 13.8 µM)	2 µg/mL (≈ 6.89 µM)	
CC[C@H]1OC(=O)[C@H](C)[C@@H](O[C@H]2C[C@@](C)(OC)[C@@H](O)[C@H](C)O2)[C@H](C)[C@@H](O[C@@H]2O[C@H](C)C[C@H](N(C)C)[C@H]2O)[C@](C)(O)C[C@@H](C)C(=O)[C@H](C)[C@@H](O)[C@]1(C)O [ERYTHROMYCIN]	≥ 2050 µg/mL	≥ 2050 µg/mL	1020 µg/mL (≈ 1400 µM)	
C[C@@H]1O[C@@H]1P(=O)(O)O [FOSFOMYCIN]	1020 µg/mL (≈ 7420 µM)	1020 µg/mL (≈ 7420 µM)	1020 µg/mL (≈ 7420 µM)	

Reference: ChEMBL document CHEMBL1155143, “Interaction of the GraRS two-component system with the VraFG ABC transporter to support vancomycin-intermediate resistance in Staphylococcus aureus” (2007)
